Measurements: the array DNA melting data of Ke et al. (doi:10.1101/2024.01.08.574731)

What was measured:
[1] = folding enthalpy; higher = less favourable; fluorescence melt of hairpins on a sequencing array, two-state fit; details: sodium 0.088 M
Method in brief: (§1)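 Cy3 signals were normalised both to pre-quench Cy3 and to control constructs. They came from library hairpins carrying annealed Cy3 and quencher oligos on a sequenced MiSeq flow cell, imaged in 50 mM Na-HEPES pH 8.0, 25 mM NaCl, in 2.5 °C steps up to 60 °C. Bootstrapped two-state fits gave melting temperature and folding enthalpy, and four replicates were combined by inverse variance. Fitted temperatures were then raised by 9.35 °C to match UV melts.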

[2] = melting temperature; fluorescence melt of hairpins on a sequencing array, two-state fit, raised by 9.35 °C to match UV melts; details: sodium 0.088 M
Method in brief: as §1

Sequence | folding enthalpy [1] | Tm [2]
GATCTCTCTGGAGATC ((((((....)))))) | -42.8 kcal/mol | 54.8 °C
GATCGCTCATGCGATC ((((((....)))))) | -40.2 kcal/mol | 67.8 °C
ACCCTGAAAAGGGT (((((....))))) | -19.2 kcal/mol | 53.2 °C
GACTACGAAAGTAAAGTC ((((((....)))..))) | -23.3 kcal/mol | 36.5 °C
GGGTACGAAAGTATACCC ((((((....)))..))) | -25.9 kcal/mol | 43.9 °C
GGCTGCGAAAGCACGGCC ((((((....)))..))) | -23.4 kcal/mol | 53.5 °C
GTAACACGAAAGTGCTAC (((.(((....))).))) | -28.4 kcal/mol | 43.7 °C
GATCTCGCAGAGATC ((((((...)))))) | -30.5 kcal/mol | 68 °C
GATCCGGTATCGGATC ((((((....)))))) | -42.5 kcal/mol | 63.5 °C
GATGACGAAAGTCTCATC ((((((....)))..))) | -9.72 kcal/mol | 32.5 °C
GGACTGACGAAAGTCTCC (((..(((....)))))) | -9.45 kcal/mol | 28.6 °C
GGCATGAAAATGCC (((((....))))) | -26 kcal/mol | 62.8 °C
GTCCGCGAAAGCGATGAC ((((((....)))..))) | -15.9 kcal/mol | 38.3 °C
GTTATGCGAAAGCAAAAC (((.(((....))).))) | -21 kcal/mol | 41.2 °C
GATCGTTCAACGATC ((((((...)))))) | -42 kcal/mol | 55.5 °C
GTGGTACGAAAGTACAC (((.(((....)))))) | -15 kcal/mol | 49.7 °C
GGAAGAGGAAACTCCTCC (((.(((....))).))) | -13.9 kcal/mol | 28 °C
GATCAACACGTTGATC ((((((....)))))) | -40.2 kcal/mol | 53.6 °C
GTCACCCGAAAGGGGAC (((.(((....)))))) | -20.1 kcal/mol | 55 °C
GGCGTCGGAAACGACGTC (.(((((....))))).) | -23.4 kcal/mol | 66.2 °C
GCGGTACACCGC ((((....)))) | -40.4 kcal/mol | 59.1 °C
CACTAGAAATAGTG (((((....))))) | -16.9 kcal/mol | 37.2 °C
GTATTTCGAAAGAAGTAC (((.(((....))).))) | -34.3 kcal/mol | 40.4 °C
GACATGGGAAACCATGTC (((((((....))))))) | -42.8 kcal/mol | 61.3 °C

Sequence | folding enthalpy [1] | Tm [2]
GCCGAGCGAAAGCATGGC (((..((....))..))) | -28.1 kcal/mol | 64 °C
CGCGGATGATTCCGCG ((((((....)))))) | -31.2 kcal/mol | 69.3 °C
GTCGAAGGAAACTTCGGC (.(((((....))))).) | -43.1 kcal/mol | 51.3 °C
CTAGAGAAATCTAG (((((....))))) | -7.95 kcal/mol | 26.2 °C
GGTCCCGAAAGGGAGACC ((((((....)))..))) | -17 kcal/mol | 51.4 °C
GTTAAGGCGAAAGCCAAC (((..(((....)))))) | -11 kcal/mol | 32.8 °C
GGGTGGGGAAACCCGCTC (.(.(((....))).).) | -17.7 kcal/mol | 49.1 °C
GCTTTGGCGAAAGCCAGC (((..(((....)))))) | -10.1 kcal/mol | 38.2 °C
GTCCCACCGAAAGGTGAC (((..(((....)))))) | -8.32 kcal/mol | 27 °C
GTTGATGGAAACACCAAC ((((.((....)).)))) | -30.2 kcal/mol | 37 °C
GGTGCCCGAAAGGGACC (((.(((....)))))) | -21.5 kcal/mol | 58.1 °C
GCCCTGCGAAAGCTTGGC (((..((....))..))) | -23 kcal/mol | 50.6 °C
GGGCATCGAAAGATCCCC (((.(((....))).))) | -19.4 kcal/mol | 48.9 °C
GGGATGAAAATCCC (((((....))))) | -28.8 kcal/mol | 56.5 °C
GGGCGCGAAAGCGGTCCC ((((((....)))..))) | -11.7 kcal/mol | 63.8 °C
GCGTCCTCACGC ((((....)))) | -24.3 kcal/mol | 50.9 °C
GGGCGCGAAAGCGAGCCC ((((((....)))..))) | -16.7 kcal/mol | 66.2 °C
GCTGAGCGAAAGCCTAGC (((..((....))..))) | -16.4 kcal/mol | 48.4 °C
GTGTCTGGAAACAGATAC ((.((((....)))).)) | -37.9 kcal/mol | 46.1 °C
GCTGTGGGAAACTGCAGC ((((..(....)..)))) | -20.3 kcal/mol | 48.1 °C
GTGGCAGGAAACTGCTGC (..((((....))))..) | -17.4 kcal/mol | 44.2 °C
GACTCCGAAAGGAGTGTC ((((((....)))..))) | -12.3 kcal/mol | 58.4 °C
GCGGACTCCGC ((((...)))) | -20.5 kcal/mol | 52 °C
GCATTTCGAAAGAAGTGC (((.(((....))).))) | -45.6 kcal/mol | 51.4 °C

Sequence | folding enthalpy [1] | Tm [2]
GGGCGCGAAAGCGATCCC ((((((....)))..))) | -14.3 kcal/mol | 58.5 °C
GGACGGTCGAAAGACTCC (((..(((....)))))) | -12.2 kcal/mol | 29.5 °C
GTCTGTCCGAAAGGAGAC (((..(((....)))))) | -15.1 kcal/mol | 31.3 °C
GCAGGACGAAAGTCTGC (((.(((....)))))) | -31.7 kcal/mol | 58.4 °C
GGGTGCTCGAAAGAGCCC (((..(((....)))))) | -17.7 kcal/mol | 52.6 °C
GTGACACGAAAGTGCCAC (((.(((....))).))) | -40.1 kcal/mol | 56.3 °C
GATACACGAAAGTGATC (((.(((....)))))) | -12.4 kcal/mol | 36.8 °C
GCCTTGCGAAAGCATAGC ((..(((....)))..)) | -9.69 kcal/mol | 50.8 °C
GAGAAACGAAAGTTACTC (((.(((....))).))) | -28.9 kcal/mol | 41.7 °C
GCGGATCCCGC ((((...)))) | -23.4 kcal/mol | 53.6 °C
GGAACCGAAAGGTTCTCC ((((((....)))..))) | -10.8 kcal/mol | 51.9 °C
GTATTCGGAAACAAATAC (((((.(....).))))) | -10.3 kcal/mol | 22.5 °C
GGGGTTGGAAACAATCCC (((.(((....))).))) | -42.4 kcal/mol | 52.5 °C
GAGGTACGAAAGTAACTC (((.(((....))).))) | -38.6 kcal/mol | 54.1 °C
GGGTGCGAAAGCAAACCC ((((((....)))..))) | -29.3 kcal/mol | 55.9 °C
GCGGGATCGAAAGATCGC (((..(((....)))))) | -13.8 kcal/mol | 51 °C
GGGCTCGGAAACAAGCCC (((((.(....).))))) | -28.1 kcal/mol | 51.4 °C
GTCAACGAAAGTTCAGAC ((((((....)))..))) | -11.4 kcal/mol | 28.3 °C
GCGTGCTGACGC ((((....)))) | -18.1 kcal/mol | 58.2 °C
CGTGCGGAAACGCAGACG ((((((....)))..))) | -15.7 kcal/mol | 47.4 °C
GCTGTGCGAAAGCAAAGC (((.(((....))).))) | -42.2 kcal/mol | 55.7 °C
GTTTAGGGAAACTTAAAC (((((.(....).))))) | -15.4 kcal/mol | 35.5 °C
GCACCCGAAAGGGATGC ((((((....))).))) | -28.7 kcal/mol | 60.5 °C
GATCGAGGAAACTCGACC (.(((((....))))).) | -14.8 kcal/mol | 41.4 °C

Sequence | folding enthalpy [1] | Tm [2]
GACCCTGGAAACAGGGCC (.(((((....))))).) | -17.2 kcal/mol | 47.2 °C
GATCAGGGTTCTGATC ((((((....)))))) | -42.1 kcal/mol | 50.8 °C
GCCAACGAAAGTTGTGGC ((((((....)))..))) | -18.4 kcal/mol | 48.4 °C
GTCAGGACGAAAGTCGAC (((..(((....)))))) | -18.7 kcal/mol | 41.3 °C
GCTAGCGGAAACGCTGGC ((.((((....)))).)) | -33.3 kcal/mol | 60.3 °C
GCGACAATTCGC ((((....)))) | -17.2 kcal/mol | 44.8 °C
GATCTCGCGCGAGATC ((((((....)))))) | -48.4 kcal/mol | 62.5 °C
GAGTTTGGAAACAAACCC (.(((((....))))).) | -18.5 kcal/mol | 37.3 °C
GTACACGGAAACGTGCAC ((.((((....)))).)) | -17.9 kcal/mol | 46.8 °C
GCGCTCGAAAGAGGCCGC ((((((....)))..))) | -16.5 kcal/mol | 47.5 °C
GATCACTATAGTGATC ((((((....)))))) | -38.1 kcal/mol | 58.8 °C
GGGGATGGAAACGTCTCC ((.((.(....).)).)) | -26 kcal/mol | 36.5 °C
GATGGAGGAAACCCCATC (((((.(....).))))) | -31.6 kcal/mol | 43 °C
GTTACAGGAAACTGTGAC ((.((((....)))).)) | -30 kcal/mol | 44.6 °C
GATCTCCATGGAGATC ((((((....)))))) | -42 kcal/mol | 57.4 °C
GAAGTTGGAAACAACTCC (.(((((....))))).) | -19.2 kcal/mol | 34.1 °C
GTAAGCGAAAGCTGTAC ((((((....))).))) | -15.7 kcal/mol | 43 °C
GCGCTCCGAAAGGATCGC (((.(((....))).))) | -41 kcal/mol | 59.2 °C
GTTTGTGGAAACACAAAC (((((((....))))))) | -46.4 kcal/mol | 58.4 °C
GCCTAAGGAAACTTAGAC (.(((((....))))).) | -19.8 kcal/mol | 27.8 °C
GATCTAGACGTAGATC ((((((....)))))) | -38.9 kcal/mol | 44.8 °C
